Columns and labels:
[1] = test system: Raji; assay: Inhibition of TPA-induced EBV-early antigen activation in human Raji cells assessed as early antigen induction at 1000 molar ratio relative to TPA; assay type: cell-based; conditions: human gammaherpesvirus 4
Method in brief: (§1)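 EBV early antigen induction is measured in Raji cells (virus nonproducer type) stimulated with TPA at 32 pmol. Sample concentration is expressed as mol ratio/TPA; ×1000 equals 32 nmol/mL. EA induction is expressed as a percentage of the positive (TPA-only) value, set as 100%.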

[2] = test system: Raji; assay: Inhibition of TPA-induced EBV-early antigen activation in human Raji cells assessed as early antigen induction at 500 molar ratio relative to TPA; assay type: cell-based; conditions: human gammaherpesvirus 4; method in brief: as §1
[3] = test system: Raji; assay: Inhibition of TPA-induced EBV-early antigen activation in human Raji cells assessed as early antigen induction at 100 molar ratio relative to TPA; assay type: cell-based; conditions: human gammaherpesvirus 4; method in brief: as §1
[4] = Cytotoxicity against human Raji cells assessed as cell viability at 1000 molar ratio; assay type: cell-based; conditions: read-out: Activity
Method in brief: (§2)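 Raji cells (EBV nonproducer type) serve as indicator cells in the TPA-induced EBV-EA activation assay. Sample is dosed as a mol ratio to TPA, with TPA at 32 pmol; ×1000 corresponds to 32 nmol/mL sample. Viability of the indicator cells is reported as a percentage.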

[5] = Cytotoxicity against human Raji cells assessed as cell viability at 500 molar ratio; assay type: cell-based; conditions: read-out: Activity; method in brief: as §2
[6] = Cytotoxicity against human Raji cells assessed as cell viability at 100 molar ratio; assay type: cell-based; conditions: read-out: Activity; method in brief: as §2
[7] = Cytotoxicity against human Raji cells assessed as cell viability at 10 molar ratio; assay type: cell-based; conditions: read-out: Activity; method in brief: as §2
[8] = test system: Raji; assay: Inhibition of TPA-induced EBV-early antigen activation in human Raji cells assessed as early antigen induction at 10 molar ratio relative to TPA; conditions: human gammaherpesvirus 4

SMILES	EBV early antigen induction (% of TPA-only control) [1]	EBV early antigen induction (% of TPA control) [2]	EBV early antigen induction (% of TPA-only control) [3]	viability at 1000 molar ratio [4]	viability at 500 molar ratio [5]	viability at 100 molar ratio [6]	viability at 10 molar ratio [7]	EBV early antigen induction relative to TPA [8]
C/C1=C\C=C(\[C@@](C)(O)CO)C[C@@H](O)/C(C)=C/CC[C@]2(C)O[C@H]2CC1	5.7%	54.2%	72.9%	60%	> 80%	> 80%	> 80%	92.6%
C/C1=C\C=C(\[C@@](C)(O)CO)CC/C(C=O)=C/CC[C@]2(C)O[C@H]2CC1	3.6%	52.4%	71.3%	60%	> 80%	> 80%	> 80%	90.6%
CC1=C2C[C@H](O)/C(C)=C/CC[C@]3(C)O[C@H]3CC/C(C)=C/[C@@H]2OC1=O	14.2%	62.8%	81.3%	60%	> 80%	> 80%	> 80%	100%
C/C1=C\C=C(\C(C)C)[C@@H](O)C/C(C)=C/CC/C(C)=C/CC1	11.7%	60.4%	79.1%	50%	> 80%	> 80%	> 80%	97.3%
C/C1=C\C=C(\[C@@](C)(O)CO)CC(=O)/C(C)=C/CC[C@]2(C)O[C@H]2CC1	8.3%	56.7%	75.1%	60%	> 80%	> 80%	> 80%	94%
CC1=C2CC/C(C=O)=C/CC[C@]3(C)O[C@H]3CC/C(C)=C/[C@@H]2OC1=O	12.7%	60.8%	81.3%	60%	> 80%	> 80%	> 80%	96%
C/C(CO)=C1\CC/C(C)=C/CC[C@]2(C)O[C@H]2CC/C(C)=C/[C@@H]1O	9.6%	57.3%	75.5%	60%	> 80%	> 80%	> 80%	94.1%
C/C1=C\C=C(\[C@@](C)(O)CO)C[C@H](O)/C(C)=C/CC[C@]2(C)O[C@H]2CC1	5.9%	55.8%	74.6%	60%	> 80%	> 80%	> 80%	93.8%
CC1=C2CC/C(C)=C/CC[C@]3(C)O[C@H]3CC/C(C)=C/[C@@H]2OC1=O [SARCOPHINE]	19.6%	67.5%	84%	60%	> 80%	> 80%	> 80%	100%

Source: ChEMBL document CHEMBL1150156, “Semisynthesis of new sarcophine derivatives with chemopreventive activity” (J Nat Prod, 2002)
